{
  "source": "ChEMBL document CHEMBL3244080",
  "about": "“Structure-activity correlations for a series of antiallergy agents. Oxanilic, quinaldic, and benzopyran-2-carboxylic acids” (1978)",
  "test_system": "Rattus norvegicus",
  "assay": "Antiallergic activity in iv dosed Sprague-Dawley rat assessed as inhibition of egg albumin-induced passive cutaneous anaphylaxis",
  "type": "functional",
  "settings": "for ED50: Rattus norvegicus, Sprague-Dawley, iv",
  "summary_of_the_method": "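Rat passive cutaneous anaphylaxis; drug given iv as its tris(hydroxymethyl)aminomethane (THAM) salt solution at the moment of antigen challenge. Percent inhibition of the PCA reaction measured at three or more trial doses; ED50 = dose giving 50% inhibition of the anaphylactic reaction.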",
  "data": [
    {"compound": "Nc1ccc2nc(C(=O)O)cc(O)c2c1", "values": [
      {"measurement": "Activity_index", "result": 9.9},
      {"measurement": "ED50", "result": 48.3, "unit": "µmol/kg"}
    ]},
    {"compound": "COc1ccc2nc(C(=O)O)cc(O)c2c1", "values": [
      {"measurement": "Activity_index", "result": 9.4},
      {"measurement": "ED50", "result": 82.2, "unit": "µmol/kg"}
    ]},
    {"compound": "O=C(O)C(=O)Nc1ccccc1", "values": [
      {"measurement": "Activity_index", "result": 8.3},
      {"measurement": "ED50", "result": 245, "unit": "µmol/kg"}
    ]},
    {"compound": "N#Cc1ccc(NC(=O)C(=O)O)cc1", "values": [
      {"measurement": "Activity_index", "result": 10.1},
      {"measurement": "ED50", "result": 40.5, "unit": "µmol/kg"}
    ]},
    {"compound": "N#Cc1ccccc1NC(=O)C(=O)O", "values": [
      {"measurement": "Activity_index", "result": 11.5},
      {"measurement": "ED50", "result": 10.1, "unit": "µmol/kg"}
    ]},
    {"compound": "N#Cc1cccc(NC(=O)C(=O)O)c1", "values": [
      {"measurement": "Activity_index", "result": 12.6},
      {"measurement": "ED50", "result": 3.38, "unit": "µmol/kg"}
    ]},
    {"compound": "N#Cc1cc(NC(=O)C(=O)O)ccc1Cl", "values": [
      {"measurement": "Activity_index", "result": 13.1},
      {"measurement": "ED50", "result": 2.06, "unit": "µmol/kg"}
    ]},
    {"compound": "N#Cc1ccc(Cl)c(NC(=O)C(=O)O)c1", "values": [
      {"measurement": "Activity_index", "result": 13.3},
      {"measurement": "ED50", "result": 1.74, "unit": "µmol/kg"}
    ]},
    {"compound": "N#Cc1cc(C#N)cc(NC(=O)C(=O)O)c1", "values": [
      {"measurement": "Activity_index", "result": 14},
      {"measurement": "ED50", "result": 0.84, "unit": "µmol/kg"}
    ]},
    {"compound": "Nc1ccc2oc(C(=O)O)cc(=O)c2c1", "values": [
      {"measurement": "Activity_index", "result": 10},
      {"measurement": "ED50", "result": 43.5, "unit": "µmol/kg"}
    ]},
    {"compound": "O=C(O)c1cc(=O)c2cc([N+](=O)[O-])ccc2o1", "values": [
      {"measurement": "Activity_index", "result": 11.9},
      {"measurement": "ED50", "result": 6.48, "unit": "µmol/kg"}
    ]},
    {"compound": "O=C(O)c1cc(=O)c2c(OCC(O)COc3cccc4oc(C(=O)O)cc(=O)c34)cccc2o1", "note": "[CROMOLYN SODIUM]", "values": [
      {"measurement": "ED50", "result": 6.1, "unit": "µmol/kg"}
    ]},
    {"compound": "O=C(O)c1cc(=O)c2ccccc2[nH]1", "note": "[TRANSTORINE]", "values": [
      {"measurement": "Activity_index", "result": 10.1},
      {"measurement": "ED50", "result": 42.4, "unit": "µmol/kg"}
    ]},
    {"compound": "O=C(O)c1cc(O)c2cccc(O)c2n1", "note": "[XANTHURENATE]", "values": [
      {"measurement": "Activity_index", "result": 9.1},
      {"measurement": "ED50", "result": 114, "unit": "µmol/kg"}
    ]}
  ]
}
